From ChEMBL document CHEMBL4619820, “Development of Novel AKR1C3 Inhibitors as New Potential Treatment for Castration-Resistant Prostate Cancer” (J Med Chem, 2020)
Changes are numbered by the printed parent chain. Activity calls are given as the source filed them. The calls are words filed in the database; no cut-off is given here.

Assays:
[1] = biological target: T1, Aldo-keto reductase family 1 member C3 (Homo sapiens, UniProt P42330); assay: Inhibition of recombinant AKR1C3 (unknown origin) assessed as reduction in S-tetralol-induced dehydrogenase activity by measuring NADPH level
T1 sequence (P42330 whole entry): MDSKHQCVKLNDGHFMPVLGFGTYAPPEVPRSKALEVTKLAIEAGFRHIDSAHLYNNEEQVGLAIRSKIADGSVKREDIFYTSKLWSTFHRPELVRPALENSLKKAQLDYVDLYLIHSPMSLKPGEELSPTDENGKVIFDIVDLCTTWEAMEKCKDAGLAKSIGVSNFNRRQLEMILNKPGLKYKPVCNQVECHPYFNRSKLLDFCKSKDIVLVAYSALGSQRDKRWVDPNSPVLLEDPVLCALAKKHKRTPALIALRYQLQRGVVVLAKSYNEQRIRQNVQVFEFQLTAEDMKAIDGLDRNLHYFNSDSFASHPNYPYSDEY

[2] = biological target: T2, Aldo-keto reductase family 1 member C1 (Homo sapiens, UniProt Q04828); assay: Inhibition of recombinant AKR1C1 (unknown origin) assessed as reduction in S-tetralol-induced dehydrogenase activity by measuring NADPH level
T2 sequence (Q04828 whole entry): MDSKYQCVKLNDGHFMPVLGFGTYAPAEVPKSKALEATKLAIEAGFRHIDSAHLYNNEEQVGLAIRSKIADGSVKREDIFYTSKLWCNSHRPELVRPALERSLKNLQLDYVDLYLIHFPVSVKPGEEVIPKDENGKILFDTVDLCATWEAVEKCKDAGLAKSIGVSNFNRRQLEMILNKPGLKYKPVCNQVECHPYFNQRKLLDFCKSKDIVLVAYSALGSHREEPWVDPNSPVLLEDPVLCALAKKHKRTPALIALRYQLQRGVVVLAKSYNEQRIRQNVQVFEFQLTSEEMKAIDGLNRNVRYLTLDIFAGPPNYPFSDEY

Homo sapiens [3] = species: Homo sapiens; assay: Ratio of IC50 for inhibition of recombinant AKR1C1 (unknown origin) inhibition of recombinant AKR1C3 (unknown origin)
[4] = biological target: T3, Aldo-keto reductase family 1 member C2 (Homo sapiens, UniProt P52895); assay: Inhibition of recombinant AKR1C2 (unknown origin) assessed as reduction in S-tetralol-induced dehydrogenase activity by measuring NADPH level
T3 sequence (P52895 whole entry): T2 sequence (Q04828 whole entry) with T38V, R47H, L54V, C87S, V151M, R170H, Q172L

Homo sapiens [5] = species: Homo sapiens; assay: Ratio of IC50 for inhibition of CBR1 (unknown origin) inhibition of recombinant AKR1C3 (unknown origin)
Homo sapiens [6] = species: Homo sapiens; assay: Ratio of IC50 for inhibition of recombinant AKR1C2 (unknown origin) inhibition of recombinant AKR1C3 (unknown origin)
[7] = biological target: T4, Androgen receptor (Homo sapiens) (UniProt P10275); assay: Agonistic activity at AR in human 22Rv1 cells assessed as effect on cell number at 1 nM by CCK8 assay; assay type: cell-based; conditions: CWR22R
T4 sequence (whole entry): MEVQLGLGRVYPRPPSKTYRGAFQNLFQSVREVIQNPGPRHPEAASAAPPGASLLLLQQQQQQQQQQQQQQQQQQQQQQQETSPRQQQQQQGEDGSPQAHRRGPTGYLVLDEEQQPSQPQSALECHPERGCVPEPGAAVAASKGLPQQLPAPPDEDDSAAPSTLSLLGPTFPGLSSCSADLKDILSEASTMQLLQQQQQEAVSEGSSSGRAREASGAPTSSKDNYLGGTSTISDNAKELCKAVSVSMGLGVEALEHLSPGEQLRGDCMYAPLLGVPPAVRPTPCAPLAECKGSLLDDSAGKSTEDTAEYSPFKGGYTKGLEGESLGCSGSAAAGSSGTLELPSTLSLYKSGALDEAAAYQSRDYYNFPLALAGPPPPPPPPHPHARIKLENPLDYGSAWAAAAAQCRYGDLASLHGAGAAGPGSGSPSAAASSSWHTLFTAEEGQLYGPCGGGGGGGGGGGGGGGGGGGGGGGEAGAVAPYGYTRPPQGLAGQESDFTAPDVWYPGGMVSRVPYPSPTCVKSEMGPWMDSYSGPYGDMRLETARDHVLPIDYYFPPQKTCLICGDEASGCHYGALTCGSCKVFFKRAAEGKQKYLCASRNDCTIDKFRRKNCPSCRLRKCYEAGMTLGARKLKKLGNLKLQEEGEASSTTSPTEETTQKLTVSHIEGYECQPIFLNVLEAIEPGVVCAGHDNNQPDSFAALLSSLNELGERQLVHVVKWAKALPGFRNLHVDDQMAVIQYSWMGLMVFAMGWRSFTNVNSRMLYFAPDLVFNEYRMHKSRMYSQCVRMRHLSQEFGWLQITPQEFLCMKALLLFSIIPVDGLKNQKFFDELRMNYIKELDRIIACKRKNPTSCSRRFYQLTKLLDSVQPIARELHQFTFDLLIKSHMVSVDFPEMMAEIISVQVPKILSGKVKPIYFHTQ

[8] = biological target: T5, Carbonyl reductase [NADPH] 1 (Homo sapiens, UniProt P16152); assay: Inhibition of CBR1 (unknown origin)
T5 sequence (P16152 whole entry): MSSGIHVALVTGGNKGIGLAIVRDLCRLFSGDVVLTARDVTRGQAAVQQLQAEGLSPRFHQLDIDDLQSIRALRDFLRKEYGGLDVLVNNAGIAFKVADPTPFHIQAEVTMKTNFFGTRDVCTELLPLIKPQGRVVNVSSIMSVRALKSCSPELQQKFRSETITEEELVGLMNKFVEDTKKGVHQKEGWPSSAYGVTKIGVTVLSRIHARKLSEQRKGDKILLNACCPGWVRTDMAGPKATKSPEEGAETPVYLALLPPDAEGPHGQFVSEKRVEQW

[9] = biological target: T6, Aldo-keto reductase family 1 member C4 (Homo sapiens, UniProt P17516); assay: Inhibition of recombinant AKR1C4 (unknown origin) assessed as reduction in S-tetralol-induced dehydrogenase activity by measuring NADPH level
T6 sequence (P17516 whole entry): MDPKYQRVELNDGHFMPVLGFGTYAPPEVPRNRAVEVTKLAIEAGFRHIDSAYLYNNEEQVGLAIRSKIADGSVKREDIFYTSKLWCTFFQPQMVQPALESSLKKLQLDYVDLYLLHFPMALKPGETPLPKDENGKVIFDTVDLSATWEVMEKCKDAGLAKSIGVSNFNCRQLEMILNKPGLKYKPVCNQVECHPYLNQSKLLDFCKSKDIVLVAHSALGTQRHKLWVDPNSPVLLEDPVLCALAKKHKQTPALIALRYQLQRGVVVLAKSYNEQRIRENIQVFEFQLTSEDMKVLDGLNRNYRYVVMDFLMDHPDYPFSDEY

Homo sapiens [10] = species: Homo sapiens; assay: Ratio of IC50 for inhibition of recombinant AKR1C4 (unknown origin) inhibition of recombinant AKR1C3 (unknown origin)
CWR22R [11] = assay: Inhibition of pregnenolone-induced cell proliferation of human 22Rv1 cells at 10 uM pre-incubated for 2 hrs before pregnenolone stimulation for 72 hrs by alamar blue assay; assay type: functional, cell-based
Outline: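 22Rv1 cells (AKR1C3- and AR-expressing) pretreated 2 h with agents, then cultured 72 h with 20 nM pregnenolone; viable cell number given as percent of pregnenolone-free control.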

CWR22R [12] = assay: Inhibition of TMPRSS2 mRNA expression in human 22Rv1 cells at 10 uM pre-incubated for 2 hrs before pregnenolone stimulation for 24 hrs by RT-qPCR analysis; assay type: functional, cell-based
Outline: (§1)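 22Rv1 cells pretreated 2 h with test agents, then stimulated 24 h with 20 nM pregnenolone; AR, TMPRSS2 and PSA mRNA measured by RT-qPCR, given as ratio to pregnenolone-free control.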

CWR22R [13] = assay: Inhibition of PSA mRNA expression in human 22Rv1 cells at 10 uM pre-incubated for 2 hrs before pregnenolone stimulation for 24 hrs by RT-qPCR analysis; assay type: functional, cell-based; outline: as §1
CWR22R [14] = assay: Induction of apoptosis in human 22Rv1 cells assessed as effect on cleaved PARP protein expression level at 50 uM pre-incubated for 2 hrs before addition of pregnenolone for 24 hrs by Western blot analysis; assay type: functional, cell-based
Outline: (§2)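 Apoptotic markers in 22Rv1: 2 h pretreatment with or without 10 μM inhibitor and/or 50 μM enzalutamide, then 24 h 20 nM pregnenolone; Bax/Bcl-2 ratio as percent of control; cleaved caspase-3 also by immunofluorescence with DAPI.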

CWR22R [15] = assay: Induction of apoptosis in human 22Rv1 cells assessed as effect on cleaved caspase-3 protein expression level at 50 uM pre-incubated for 2 hrs before addition of pregnenolone for 24 hrs by Western blot analysis; assay type: functional, cell-based; outline: as §2
CWR22R [16] = assay: Induction of cell death in human 22Rv1 cells 50 uM pre-incubated for 2 hrs before addition of pregnenolone for 24 hrs; assay type: functional, cell-based
CWR22R [17] = assay: Induction of apoptosis in human 22Rv1 cells assessed as effect on Bax protein expression level at 50 uM pre-incubated for 2 hrs before addition of pregnenolone for 24 hrs by Western blot analysis; assay type: functional, cell-based; outline: as §2
CWR22R [18] = assay: Induction of apoptosis in human 22Rv1 cells assessed as increase in cleaved caspase-3 level at 50 uM pre-incubated for 2 hrs before addition of pregnenolone for 24 hrs by Western blot analysis; assay type: functional, cell-based; outline: as §2
CWR22R [19] = assay: Inhibition of AR mRNA expression in human 22Rv1 cells at 10 uM pre-incubated for 2 hrs before pregnenolone stimulation for 24 hrs by RT-qPCR analysis; assay type: functional, cell-based; outline: as §1
CWR22R [20] = assay: Induction of ROS generation in human 22Rv1 cells at 50 uM by DCFH-DA dye based flow cytometric analysis; assay type: functional, cell-based
Outline: (§3)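 22Rv1 cells exposed 3 h to 10 μM inhibitor and/or abiraterone, or 50 μM enzalutamide; intracellular ROS by flow cytometry as DCF-positive cells, percent of vehicle control.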

PC-3 [21] = conditions: Homo sapiens, at 10 µM
PC-3 [22] = assay: Inhibition of cell proliferation of human PC3 cells over-expressing AKR1C3 at 1 uM incubated for 72 hrs by alamar blue assay; assay type: functional, cell-based
CWR22R [23] = assay: Induction of apoptosis in human 22Rv1 cells pre-incubated for 2 hrs before addition of pregnenolone for 24 hrs; assay type: functional, cell-based
CWR22R [24] = assay: Induction of ROS generation in human 22Rv1 cells at 10 uM by DCFH-DA dye based flow cytometric analysis; assay type: functional, cell-based; outline: as §3

Compound	IC50 [1]	IC50 [2]	Ratio IC50 (Homo sapiens [3])	IC50 [4]	Ratio IC50 (Homo sapiens [5])	Ratio IC50 (Homo sapiens [6])	Activity [7]	IC50 [8]	IC50 [9]	Ratio IC50 (Homo sapiens [10])	inhibition (CWR22R [11])	inhibition (CWR22R [12])	inhibition (CWR22R [13])	inhibition (CWR22R [19])	other results
N=c1oc2c(O)cccc2cc1C(=O)Nc1cccc(Cl)c1	46 nM	> 10000 nM	> 220	> 10000 nM	3	> 220	inactive	120 nM	> 10000 nM	> 220	–	–	–	–	–
N=c1oc2c(O)cccc2cc1C(=O)Nc1cccc(F)c1	29 nM	> 10000 nM	> 340	> 10000 nM	13	> 340	inactive	370 nM	> 10000 nM	> 340	–	–	–	–	–
CNC(=O)c1ccc(N2C(=S)N(c3ccc(C#N)c(C(F)(F)F)c3)C(=O)C2(C)C)cc1F	–	–	–	–	–	–	–	–	–	–	Active	Active	Active	Active	Activity (CWR22R [14]): Active; Activity (CWR22R [15]): Active; Activity (CWR22R [16]): Active; Activity (CWR22R [17]): Active; Activity (CWR22R [18]): Active; Activity (CWR22R [20]): Active
N=c1oc2c(O)cccc2cc1C(=O)Nc1ccccc1C(F)(F)F	20 nM	> 10000 nM	> 500	> 10000 nM	4	> 500	–	75 nM	> 10000 nM	> 500	–	–	–	–	–
N#CC(=C(/N)Sc1ccccc1N)/C(C#N)=C(\N)Sc1ccccc1N	–	–	–	–	–	–	–	–	–	–	–	–	–	–	inhibition (PC-3 [21]): inactive
COC[C@H]1OC(=O)c2coc3c2[C@@]1(C)C1=C(C3=O)[C@@H]2CCC(=O)[C@@]2(C)C[C@H]1OC(C)=O	–	–	–	–	–	–	–	–	–	–	–	–	–	–	inhibition (PC-3 [22]): Active
CC(C)C(=O)Nc1ccc([N+](=O)[O-])c(C(F)(F)F)c1	–	–	–	–	–	–	–	–	–	–	Active	Active	Active	Active	–
C[C@]12CC[C@H](O)CC1=CC[C@@H]1[C@@H]2CC[C@]2(C)C(c3cccnc3)=CC[C@@H]12	–	–	–	–	–	–	–	–	–	–	Active	Active	Active	Active	Activity (CWR22R [23]): Active; Activity (CWR22R [24]): Active
N=c1oc2c(O)cccc2cc1C(=O)Nc1ccccc1Cl	56 nM	> 10000 nM	> 180	> 10000 nM	0.6	> 180	inactive	34 nM	> 10000 nM	> 180	–	–	–	–	–
